{"source": "PubChem BioAssay", "note": "The source made the active and inactive calls.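 How the source made its calls: active means current rise at least 3 SD above the untreated control mean in each of two repeat wells; inactive means the rest.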", "data": [{"molecular_target": "Potassium voltage-gated channel subfamily KQT member 1 (Homo sapiens) (UniProt P51787)", "sequence (P51787 whole entry, looked up)": "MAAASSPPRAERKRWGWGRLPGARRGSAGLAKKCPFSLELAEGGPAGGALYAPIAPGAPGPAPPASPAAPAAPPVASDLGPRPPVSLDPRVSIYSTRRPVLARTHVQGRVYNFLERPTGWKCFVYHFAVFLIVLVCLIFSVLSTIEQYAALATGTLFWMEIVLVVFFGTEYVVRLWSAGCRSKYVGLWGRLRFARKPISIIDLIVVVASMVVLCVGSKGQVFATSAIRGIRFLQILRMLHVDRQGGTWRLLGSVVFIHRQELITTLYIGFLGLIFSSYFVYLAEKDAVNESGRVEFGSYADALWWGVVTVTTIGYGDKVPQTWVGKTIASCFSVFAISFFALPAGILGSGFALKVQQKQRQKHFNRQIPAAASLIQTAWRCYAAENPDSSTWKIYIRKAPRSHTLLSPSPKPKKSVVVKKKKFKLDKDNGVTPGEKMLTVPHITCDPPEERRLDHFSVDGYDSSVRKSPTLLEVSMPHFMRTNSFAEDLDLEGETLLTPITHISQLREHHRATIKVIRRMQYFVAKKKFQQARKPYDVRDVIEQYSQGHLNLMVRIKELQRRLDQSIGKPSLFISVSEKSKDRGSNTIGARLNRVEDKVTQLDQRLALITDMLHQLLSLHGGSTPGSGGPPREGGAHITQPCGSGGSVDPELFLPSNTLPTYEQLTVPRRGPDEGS", "test": "KCNQ1 channel current potentiators, confirmation, orthogonal assay for KCNQ1 potentiator project, IonWorks patch clamp, KCNQ1-CHO cells (AID 493184);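 on current potentiation: percent change of the same well's current before compound addition so 0% = no change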", "settings": "automated patch clamp current, at 10 µM; stronger effect = higher value", "how_it_was_run": "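Probe or stimulus: depolarizing pulse to +40 mV from -90 mV; Material: CHO cells carrying KCNQ1; Compound: one dose, 10 µM final; Signal: automated voltage clamp, amphotericin B perforated patch; Read-out basis: percent current increase versus pre-compound level; Buffer or medium: pH 7.4 external bath; Replication: duplicates.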", "values": [{"smiles": "O=C1NC(=S)SC1=C1CCCC1", "outcome": "inactive"}, {"smiles": "COc1ccc(C(=O)N2CCC(n3nccc3NC(=O)C3CCOC3)CC2)cc1", "note": "(stereo not given)", "outcome": "inactive"}, {"smiles": "COc1cc(CNCc2ccccn2)ccc1OCc1c(Cl)cccc1Cl", "outcome": "inactive"}, {"smiles": "CCOc1ccc(/C=C2/SC(=O)NC2=S)cc1", "outcome": "inactive"}, {"smiles": "CC(Sc1n[nH]c(N)n1)C(=O)NC1CCCCC1C", "note": "(stereo not given)", "outcome": "inactive"}, {"smiles": "COC(=O)c1ccc(/C=C/c2ccc3cccc(OC)c3n2)cc1", "outcome": "inactive"}, {"smiles": "CCc1ccc(CNC(=O)CCn2nc(C)c3c(C)n(-c4ccccc4)nc3c2=O)cc1", "outcome": "inactive"}, {"smiles": "Cc1nn(C)c(C(=O)NC(=S)Nc2ccccc2Br)c1Cl", "outcome": "inactive"}, {"smiles": "COC(=O)c1cn(NC(=O)Cc2ccc(Cl)c(Cl)c2)c(=O)c2ccccc12", "outcome": "inactive"}, {"smiles": "COc1ccccc1C(=O)Nc1ccnn1C1CCN(CCCC2CCCC2)CC1", "outcome": "inactive"}, {"smiles": "CCOc1ccc(C(=O)NC(=S)N(Cc2ccccc2)Cc2ccccc2)cc1", "outcome": "inactive"}, {"smiles": "COc1ccc2oc(C(=O)OCC(=O)N3CC(C)OC(C)C3)c(C)c2c1", "note": "(stereo not given)", "outcome": "inactive"}, {"smiles": "Cc1nn(-c2ccccc2)c(Cl)c1/C=C1\\SC(=S)NC1=O", "outcome": "inactive"}, {"smiles": "CCOc1ccc(CN(CCC#N)C(=S)NC(=O)c2ccccc2)cc1", "outcome": "inactive"}, {"smiles": "O=C(NC(=S)Nc1ccccc1)c1ccc(Br)o1", "outcome": "inactive"}, {"smiles": "CC(C)C1Cc2c(sc3[nH]c(=S)n(Cc4ccccc4)c(=O)c23)CO1", "note": "(stereo not given)", "outcome": "inactive"}, {"smiles": "CCc1ccc(-c2c(C)sc(NC(C)=O)c2C(N)=O)cc1", "outcome": "inactive"}, {"smiles": "COc1ccc(C)cc1NC(=O)C(=O)NNC(=O)COc1ccc(Cl)cc1", "outcome": "inactive"}, {"smiles": "CN(C)CCCNc1nc2sc3c(c2c(=O)n1CCc1ccccc1)CCCCC3", "outcome": "inactive"}, {"smiles": "COc1cc2c(cc1OC)CN(C(=O)CNC(=O)c1ccc(OC(F)F)cc1)CC2", "outcome": "inactive"}, {"smiles": "O=C(NCc1ccccc1)C(=O)NCC1CCCN1S(=O)(=O)c1cccs1", "note": "(stereo not given)", "outcome": "inactive"}, {"smiles": "CCc1nccn1S(=O)(=O)c1ccc2ccc(C)cc2c1", "outcome": "inactive"}, {"smiles": "Cc1cccc(N=Cc2cc(Br)cc(Cl)c2O)c1", "outcome": "inactive"}, {"smiles": "CC(=O)c1ccc(N2CCN(C(=O)c3ccc(NC(=O)C4CCCO4)cc3)CC2)cc1", "note": "(stereo not given)", "outcome": "inactive"}, {"smiles": "CCc1ccc(C2c3[nH]c4ccccc4c3CCN2C(=O)CNC(N)=O)cc1", "note": "(stereo not given)", "outcome": "inactive"}, {"smiles": "CC(C)(C)n1nnnc1C(c1cc2cc3c(cc2[nH]c1=O)OCCO3)N1CCSCC1", "note": "(stereo not given)", "outcome": "inactive"}, {"smiles": "COc1ccc(/C=C2\\SC(=O)NC2=S)cc1OC", "outcome": "inactive"}, {"smiles": "CN(CC(=O)Nc1ccc(F)c(F)c1F)C(=O)CC1OC(=O)c2ccccc21", "note": "(stereo not given)", "outcome": "inactive"}, {"smiles": "Cc1ccc(C(=O)CC(=O)c2cc(Cl)ccc2O)cc1", "outcome": "inactive"}, {"smiles": "Cc1ccc(C2C(/C=C3/SC(=S)NC3=O)=C(c3cccs3)Oc3ccccc32)cc1", "note": "(stereo not given)", "outcome": "inactive"}, {"smiles": "CC1CC(C)CN(Cc2nc(N)nc(Nc3ccc4ccccc4c3)n2)C1", "note": "(stereo not given)", "outcome": "inactive"}, {"smiles": "CC1Cc2cc(/C=C3/SC(=S)NC3=O)ccc2O1", "note": "(stereo not given)", "current potentiation": "24.4% (active)"}, {"smiles": "CC(=O)Nc1ccc(/C=N/N2C(=O)NC(C)(c3ccc(OC(F)F)cc3)C2=O)cc1", "note": "(stereo not given)", "outcome": "inactive"}, {"smiles": "O=c1c2cc(Cl)ccc2nc(-c2ccc([N+](=O)[O-])cc2)n1O", "outcome": "inactive"}, {"smiles": "COc1cc(OC)cc(C(=O)Nc2nnc(SCC(=O)NCc3ccco3)s2)c1", "outcome": "inactive"}, {"smiles": "CCC(Oc1ccc(Cl)cc1)C(=O)N1CC(=O)Nc2ccccc21", "note": "(stereo not given)", "outcome": "inactive"}, {"smiles": "COc1ccccc1CNC(=O)COC(=O)c1nccnc1N", "outcome": "inactive"}, {"smiles": "O=C(CCOc1ccccc1)Nc1ccnn1C1CCN(Cc2ccc(CO)o2)CC1", "outcome": "inactive"}, {"smiles": "Cc1ccc2cc(CN(C(=O)c3ccco3)c3ccccc3C)c(=O)[nH]c2c1", "outcome": "inactive"}, {"smiles": "CCC1CCC2(CC1)NNC(=S)NN2", "outcome": "inactive"}]}]}
